Among the data in ChEMBL document CHEMBL1165892, “Cell cycle disruption and apoptotic activity of 3-aminothiazolo[3,2-a]benzimidazole-2-carbonitrile and its homologues” (2010) are Activity values, retold here.

Activity calls are given as the source filed them. No cut-off for these calls is given here.

In assay [1] the test system is MDA-MB-231. The assay is described as follows: Cell cycle arrest in human MDA-MB-231 cells assessed as accumulation at G2/M phase at 100 uM after 72 hrs using propidium staining by flow cytometry. In kind it is functional. In short, it runs like this: (§1)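 MDA-MB-231 cells were grown in RPMI 1640 with 100 ml/l FBS, 100 U/ml penicillin and 100 U/ml streptomycin. They were seeded in 60 mm dishes and held 24 h at 37 °C in humidified 50 ml/l CO₂. Cells were exposed for 24, 48 or 72 h, then resuspended in 50 mM Na citrate with propidium iodide for 30 min. DNA content was read by flow cytometry and phase percentages derived from histograms. Data are representative of three independent experiments.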

For assay [2], the system named is MDA-MB-231. The assay is described as follows: Induction of apoptosis in human MDA-MB-231 cells at 100 uM after 24 hrs using annexin V staining by flow cytometry. In kind it is functional. In short, it runs like this:
(§2)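 MDA-MB-231 cells were cultured in RPMI 1640 with 100 ml/l FBS and penicillin/streptomycin, then exposed for 24, 48 or 72 h. Harvested cells were stained with annexin V-FITC plus PI using a commercial kit per the manufacturer. Flow cytometry read emission at 530 and […], 10,000 cells per determination. Quadrants scored normal, early apoptotic, late apoptotic and necrotic cells. Results are representative of three experiments.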

The subject of assay [3] is MDA-MB-231. The assay is described as follows: Antiproliferative activity against human MDA-MB-231 cells at 100 uM after 48 hrs.
Assay [4] deals with MDA-MB-231. The assay is described as follows: Induction of apoptosis in human MDA-MB-231 cells at 100 uM after 72 hrs using annexin V staining by flow cytometry. The class given is functional. In short, it runs like this: as §2
For orientation: In flow cytometry, cells or beads pass a laser one at a time.

Assay [5] concerns MDA-MB-231. The assay is described as follows: Cell cycle arrest in human MDA-MB-231 cells assessed as accumulation at G2/M phase at 100 uM after 48 hrs using propidium staining by flow cytometry. In kind it is functional. The method in brief:
as §1

The test system of assay [6] is MDA-MB-231. Kind of assay: Induction of apoptosis in human MDA-MB-231 cells at 100 uM using annexin V staining by flow cytometry. The conditions noted are these: TDE = time-dependent effect. The class given is functional, cell-based. The method in brief: as §2
The subject of assay [7] is MDA-MB-231. Kind of assay: Induction of apoptosis in human MDA-MB-231 cells at 100 uM after 48 hrs using annexin V staining by flow cytometry. The class given is functional. In short, it runs like this: as §2
The subject of assay [8] is MDA-MB-231. The assay is described as follows: Cell cycle arrest in human MDA-MB-231 cells assessed as accumulation at G2/M phase at 100 uM after 24 hrs using propidium staining by flow cytometry. The class given is functional. In short, it runs like this: as §1
In assay [9] the test system is MDA-MB-231. Kind of assay: Cell cycle arrest in human MDA-MB-231 cells assessed as accumulation at S phase at 100 uM after 24 to 72 hrs using propidium staining by flow cytometry. In kind it is functional, cell-based. The method in brief:
as §1

The subject of assay [10] is MDA-MB-231. Kind of assay: Cell cycle arrest in human MDA-MB-231 cells decrease of cells at G1 phase at 100 uM after 24 to 72 hrs using propidium staining by flow cytometry. In kind it is functional, cell-based. The method in brief:
as §1

For the molecule `CC(=O)Nc1c(C#N)sc2nc3ccccc3n12`, the Activity is 45.79% in assay [1]; 23.77% in assay [2]; 80% in assay [4]; 46.22% in assay [5]; “tde” in [6]; 54.59% in [7]. For the same molecule, in [8], the Activity amounted to 42%. The outcome in assay [3], in assay [9] and in assay [10] was Active.
